Among the data in ChEMBL document CHEMBL1145619, “Conformation-activity relationship on novel 4-pyridylmethylthio derivatives with antiangiogenic activity” (Bioorg Med Chem Lett, 2008) are IC50 and inhibition values, retold here.

For assay [1], the target named is T1, Vascular endothelial growth factor receptor 2 (Homo sapiens, UniProt P35968). Nature of the assay: Inhibition of KDR by ELISA. The procedure, abridged: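 KDR kinase activity measured with a commercial kinase assay development kit by ELISA. The read-out is the phosphorylation level of a biotinylated peptide containing Tyr in its sequence.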
T1 sequence (P35968 whole entry): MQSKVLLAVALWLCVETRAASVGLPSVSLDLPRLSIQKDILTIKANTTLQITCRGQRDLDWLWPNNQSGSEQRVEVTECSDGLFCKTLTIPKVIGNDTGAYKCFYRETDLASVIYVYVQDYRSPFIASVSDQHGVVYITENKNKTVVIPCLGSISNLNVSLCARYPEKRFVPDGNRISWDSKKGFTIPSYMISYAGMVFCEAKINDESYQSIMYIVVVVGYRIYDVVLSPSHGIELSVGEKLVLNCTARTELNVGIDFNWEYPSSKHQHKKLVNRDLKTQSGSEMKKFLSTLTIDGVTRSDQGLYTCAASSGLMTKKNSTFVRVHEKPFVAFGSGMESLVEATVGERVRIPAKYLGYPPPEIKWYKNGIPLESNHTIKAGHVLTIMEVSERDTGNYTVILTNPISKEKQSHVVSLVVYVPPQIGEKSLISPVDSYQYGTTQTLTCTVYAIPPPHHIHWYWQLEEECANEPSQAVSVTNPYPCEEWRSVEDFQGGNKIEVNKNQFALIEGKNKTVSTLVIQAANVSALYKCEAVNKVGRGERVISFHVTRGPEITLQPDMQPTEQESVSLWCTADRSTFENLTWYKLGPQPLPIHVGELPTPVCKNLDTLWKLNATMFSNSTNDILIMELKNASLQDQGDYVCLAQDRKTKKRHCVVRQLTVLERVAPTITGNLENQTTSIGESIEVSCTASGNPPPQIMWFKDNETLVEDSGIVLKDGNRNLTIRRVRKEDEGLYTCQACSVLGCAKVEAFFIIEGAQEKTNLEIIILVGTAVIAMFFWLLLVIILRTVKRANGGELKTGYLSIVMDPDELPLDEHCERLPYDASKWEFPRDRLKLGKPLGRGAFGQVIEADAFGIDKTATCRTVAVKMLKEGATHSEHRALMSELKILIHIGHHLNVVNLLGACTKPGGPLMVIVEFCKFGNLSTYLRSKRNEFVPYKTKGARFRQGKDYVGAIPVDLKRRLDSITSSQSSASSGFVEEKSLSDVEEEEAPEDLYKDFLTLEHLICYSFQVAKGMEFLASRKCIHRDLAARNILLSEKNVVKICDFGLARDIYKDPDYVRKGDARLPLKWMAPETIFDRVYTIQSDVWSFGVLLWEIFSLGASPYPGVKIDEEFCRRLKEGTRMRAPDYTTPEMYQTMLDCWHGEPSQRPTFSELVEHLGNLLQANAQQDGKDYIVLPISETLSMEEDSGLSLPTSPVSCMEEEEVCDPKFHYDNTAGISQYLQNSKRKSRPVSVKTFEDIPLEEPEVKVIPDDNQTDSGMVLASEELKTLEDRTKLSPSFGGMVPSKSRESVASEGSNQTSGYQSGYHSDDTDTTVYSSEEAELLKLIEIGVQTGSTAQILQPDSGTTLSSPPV
(ELISA stands for enzyme-linked immunosorbent assay.)

For assay [2], the target named is T1, Vascular endothelial growth factor receptor 2. Nature of the assay: Inhibition of KDR at 10 uM by ELISA. The procedure, abridged:
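KDR kinase activity measured with a commercial kinase assay development kit by ELISA. The read-out is the phosphorylation level of a biotinylated peptide containing Tyr in its sequence. The table gives IC50 values, and gives percent inhibition at 10 µM where the IC50 exceeded the range.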

Assay [3] relates to HUVEC. Nature of the assay: Antiproliferative activity against VEGF-induced HUVEC cells. To be noted: Homo sapiens. The assay is classed as functional, cell-based.

Where only a bound is given, the exact number is not on record here.

Turning to `O=C(Nc1ccc(Cl)cc1)c1ccccc1SCc1ccncc1`, the concentration for half-maximal inhibition (IC50) in assay [1] worked out at 46 nM. This counts as double-digit nanomolar.
Same read-out and setting: next, `O=C(Nc1ccc(Cl)cc1)c1cccnc1SCc1ccncc1`: 26 nM.
As to `S=C(Nc1ccc(Cl)cc1)c1ccccc1OCc1ccncc1`, the IC50 in assay [1] is > 1000 nM. In assay [2], this compound had an inhibition of 0%.
Consider `O=C(Nc1ccc(Cl)cc1)c1ccccc1OCc1ccncc1`, for which the results for the IC50 in assay [1] and in assay [3] were > 1000 nM and > 2000 nM, respectively. Moreover, the inhibition in assay [2] worked out at 54%.
In turn, `Clc1ccc(Nc2nnc(Cc3ccncc3)c3ccccc23)cc1` returned a half-inhibitory concentration (IC50) in assay [3] of 6 nM.

Broadly, the IC50 is the point on the concentration scale where inhibition reaches its midpoint. The low end stands for greater potency in that assay, the high end for weaker potency in that assay. What is called inhibition is the percentage by which the read-out fell short of the control. A lower inhibition goes with a response near the control.
